Measured values: ChEMBL document CHEMBL1124865, “Synthesis and biological evaluation of a series of parenteral 3'-quaternary ammonium cephalosporins” (J Med Chem, 1990)
≈ marks a conversion by molar mass, not a printed value.

Columns and labels:
Format in all cases: functional
Escherichia coli [1] = experiment: In vivo efficacy against Escherichia coli infected mice treated at 1 hr and 5 hr post infection; conditions: Escherichia coli; read-out: ED50
Escherichia coli [2] = experiment: Antibacterial activity against Escherichia coli EC14
Pseudomonas aeruginosa [3] = experiment: In vivo efficacy against Pseudomonas aeruginosa infections in mice; conditions: Pseudomonas aeruginosa; read-out: MIC
Staphylococcus aureus [4] = experiment: In vivo efficacy against Staphylococcus aureus infections in mice
Pseudomonas aeruginosa [5] = experiment: Antibacterial activity against Pseudomonas aeruginosa X528
Enterococcus faecium = experiment: Antibacterial activity against Enterococcus faecium; conditions: Enterococcus faecium; read-out: MIC
Staphylococcus aureus [6] = experiment: Antibacterial activity against penicillin G resistance Staphylococcus aureus
Staphylococcus aureus [7] = experiment: Antibacterial activity against penicillin G susceptible Staphylococcus aureus
Pseudomonas aeruginosa [8] = experiment: Antibacterial activity against Pseudomonas aeruginosa PS18
Staphylococcus aureus [9] = experiment: In vivo efficacy against Staphylococcus aureus infected mice treated at 1 hr and 5 hr post infection
Enterobacter cloacae [10] = experiment: Antibacterial activity against Enterobacter cloacae 265A
Klebsiella pneumoniae [11] = experiment: Antibacterial activity against Klebsiella pneumoniae X26
Pseudomonas aeruginosa [12] = experiment: In vivo efficacy against Pseudomonas aeruginosa infected mice treated at 1 hr and 5 hr post infection; conditions: Pseudomonas aeruginosa; read-out: ED50
Streptococcus pyogenes = experiment: Antibacterial activity against Streptococcus pyogenes; conditions: Streptococcus pyogenes; read-out: MIC
Enterobacter cloacae [13] = experiment: Antibacterial activity against Enterobacter cloacae EB5; conditions: Enterobacter cloacae; read-out: MIC
Escherichia coli [14] = experiment: In vivo efficacy against Escherichia coli infections in mice; conditions: Escherichia coli; read-out: MIC
Klebsiella pneumoniae [15] = experiment: microbe, parasite or virus in culture
Streptococcus pneumoniae = experiment: Antibacterial activity against Streptococcus pneumoniae; conditions: Streptococcus pneumoniae; read-out: MIC
Escherichia coli [16] = experiment: Antibacterial activity against Escherichia coli TEM; conditions: Escherichia coli; read-out: MIC
Serratia marcescens = experiment: Antibacterial activity against Serratia marcescens SE3
Cavia porcellus = organism: Cavia porcellus; experiment: In vitro relative anticholinergic potential in isolated guinea pig trachea
Procedure, shortened: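 Guinea pig trachea in Krebs' solution at 37.5 °C, 95% O2/5% CO2, pH 7.4, 2 g resting tension. Cumulative carbachol log dose-response curve (3-fold steps) run before and 30 min after adding antagonist at 1 mM. […] Tukey test on log2 dose ratios.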

Pseudomonas aeruginosa [17] = experiment: In vitro relative hydrolysis rate against Pseudomonas Id
Procedure, shortened: (§1)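 Spectrophotometric hydrolysis at 265 nm, substrate exposed to partially purified cell-free β-lactamase preparations; rate expressed as percentage of the cephaloridine rate.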

Escherichia coli [18] = experiment: In vitro relative hydrolysis rate against Escherichia coli IIIa; procedure, shortened: as §1
Klebsiella pneumoniae [19] = experiment: In vitro relative hydrolysis rate against Klebsiella IV; procedure, shortened: as §1
Staphylococcus aureus [20] = experiment: In vitro relative hydrolysis rate against Staphylococcus aureus; procedure, shortened: as §1
Enterobacter cloacae [21] = experiment: In vitro relative hydrolysis rate against Enterobacter Ia; procedure, shortened: as §1
[22] = Escherichia coli, read-out: MIC
[23] = Staphylococcus aureus, read-out: MIC
[24] = Pseudomonas aeruginosa, read-out: MIC
[25] = Staphylococcus aureus, read-out: ED50
[26] = Enterobacter cloacae, read-out: MIC
[27] = Klebsiella pneumoniae, read-out: MIC
[28] = Serratia marcescens, read-out: MIC

SMILES	ED50 (Escherichia coli [1]) [mg/kg]	MIC (Escherichia coli [2]; [22]) [µg/mL]	MIC (Pseudomonas aeruginosa [3]) [µg/mL]	MIC (Staphylococcus aureus [4]; [23]) [µg/mL]	MIC (Pseudomonas aeruginosa [5]; [24]) [µg/mL]	MIC (Enterococcus faecium) [µg/mL]	MIC (Staphylococcus aureus [6]; [23]) [µg/mL]	MIC (Staphylococcus aureus [7]; [23]) [µg/mL]	MIC (Pseudomonas aeruginosa [8]; [24]) [µg/mL]	ED50 (Staphylococcus aureus [9]; [25]) [mg/kg]	MIC (Enterobacter cloacae [10]; [26]) [µg/mL]	MIC (Klebsiella pneumoniae [11]; [27]) [µg/mL]	ED50 (Pseudomonas aeruginosa [12]) [mg/kg]	MIC (Streptococcus pyogenes) [µg/mL]	MIC (Enterobacter cloacae [13]) [µg/mL]	MIC (Escherichia coli [14]) [µg/mL]	MIC (Klebsiella pneumoniae [15]; [27]) [µg/mL]	MIC (Streptococcus pneumoniae) [µg/mL]	MIC (Escherichia coli [16]) [µg/mL]	MIC (Serratia marcescens; [28]) [µg/mL]	other results
CO/N=C(\C(=O)N[C@@H]1C(=O)N2C(C(=O)[O-])=C(C[n+]3cccc(S(=O)(=O)O)c3)CS[C@H]12)c1csc(N)n1	0.08	0.06 (≈ 0.108 µM)	64 (≈ 115 µM)	4 (≈ 7.21 µM)	8 (≈ 14.4 µM)	> 128	8 (≈ 14.4 µM)	4 (≈ 7.21 µM)	32 (≈ 57.7 µM)	> 10	> 128	0.125 (≈ 0.225 µM)	41.6	0.06 (≈ 0.108 µM)	0.5 (≈ 0.902 µM)	0.06 (≈ 0.108 µM)	64 (≈ 115 µM)	0.06 (≈ 0.108 µM)	0.5 (≈ 0.902 µM)	0.25 (≈ 0.451 µM)	–
CO/N=C(\C(=O)N[C@@H]1C(=O)N2C(C(=O)[O-])=C(C[n+]3ccc4c(c3)ncn4C)CS[C@H]12)c1csc(N)n1	–	0.015 (≈ 0.0284 µM)	–	–	1 (≈ 1.89 µM)	128 (≈ 242 µM)	16 (≈ 30.3 µM)	2 (≈ 3.78 µM)	4 (≈ 7.57 µM)	–	8 (≈ 15.1 µM)	0.015 (≈ 0.0284 µM)	–	0.015 (≈ 0.0284 µM)	–	–	8 (≈ 15.1 µM)	0.008 (≈ 0.0151 µM)	0.015 (≈ 0.0284 µM)	–	RAP (Cavia porcellus): 1
CO/N=C(\C(=O)N[C@@H]1C(=O)N2C(C(=O)[O-])=C(C[n+]3cccc4cc(O)ccc43)CS[C@H]12)c1csc(N)n1	0.04	0.03 (≈ 0.0555 µM)	8 (≈ 14.8 µM)	1 (≈ 1.85 µM)	8 (≈ 14.8 µM)	128 (≈ 237 µM)	2 (≈ 3.7 µM)	1 (≈ 1.85 µM)	8 (≈ 14.8 µM)	1	16 (≈ 29.6 µM)	< 0.008	29	< 0.008	0.5 (≈ 0.925 µM)	0.03 (≈ 0.0555 µM)	4 (≈ 7.4 µM)	< 0.008	0.03 (≈ 0.0555 µM)	0.5 (≈ 0.925 µM)	–
CO/N=C(\C(=O)N[C@@H]1C(=O)N2C(C(=O)[O-])=C(C[n+]3ccc(C(N)=S)cc3)CS[C@H]12)c1csc(N)n1	< 0.16	0.03 (≈ 0.0562 µM)	8 (≈ 15 µM)	1 (≈ 1.87 µM)	1 (≈ 1.87 µM)	> 128	2 (≈ 3.75 µM)	1 (≈ 1.87 µM)	2 (≈ 3.75 µM)	1.4	8 (≈ 15 µM)	0.03 (≈ 0.0562 µM)	7.2	< 0.008	0.125 (≈ 0.234 µM)	0.03 (≈ 0.0562 µM)	8 (≈ 15 µM)	0.015 (≈ 0.0281 µM)	0.03 (≈ 0.0562 µM)	0.06 (≈ 0.112 µM)	–
CO/N=C(\C(=O)N[C@@H]1C(=O)N2C(C(=O)[O-])=C(C[n+]3ccc(CC(=O)NO)cc3)CS[C@H]12)c1csc(N)n1 (stereo in doubt; 11)	–	–	–	–	–	–	–	–	–	–	–	–	–	–	–	–	–	–	–	–	ED50 (Staphylococcus aureus [9]): 4 mg/kg; Hydrolysis rate (Pseudomonas aeruginosa [17]): 0.1; Hydrolysis rate (Escherichia coli [18]): 0.5; Hydrolysis rate (Klebsiella pneumoniae [19]): 10.4; Hydrolysis rate (Staphylococcus aureus [20]): 3.4; Hydrolysis rate (Enterobacter cloacae [21]): 0.4
CO/N=C(\C(=O)N[C@@H]1C(=O)N2C(C(=O)[O-])=C(C[n+]3cccc(CC(=O)O)c3)CS[C@H]12)c1csc(N)n1 (stereo in doubt; 14)	0.09	–	8 (≈ 15 µM)	–	–	> 128	–	–	–	–	–	–	20	0.015 (≈ 0.0282 µM)	0.25 (≈ 0.469 µM)	0.06 (≈ 0.113 µM)	–	0.015 (≈ 0.0282 µM)	0.06 (≈ 0.113 µM)	–	MIC (Escherichia coli [2]): 0.06 µg/mL (≈ 0.113 µM); MIC (Staphylococcus aureus [4]): 1 µg/mL (≈ 1.88 µM); MIC (Pseudomonas aeruginosa [5]): 2 µg/mL (≈ 3.76 µM); MIC (Staphylococcus aureus [6]): 2 µg/mL (≈ 3.76 µM); MIC (Staphylococcus aureus [7]): 1 µg/mL (≈ 1.88 µM); MIC (Pseudomonas aeruginosa [8]): 8 µg/mL (≈ 15 µM); ED50 (Staphylococcus aureus [9]): 1.4 mg/kg; MIC (Enterobacter cloacae [10]): 16 µg/mL (≈ 30 µM); MIC (Klebsiella pneumoniae [11]): 0.03 µg/mL (≈ 0.0563 µM); MIC (Klebsiella pneumoniae [15]): 16 µg/mL (≈ 30 µM); MIC (Serratia marcescens): 0.125 µg/mL (≈ 0.235 µM)
CO/N=C(\C(=O)N[C@@H]1C(=O)N2C(C(=O)[O-])=C(C[n+]3ccc4c(O)cccc4c3)CS[C@H]12)c1csc(N)n1	< 0.03	0.015 (≈ 0.0277 µM)	8 (≈ 14.8 µM)	1 (≈ 1.85 µM)	8 (≈ 14.8 µM)	128 (≈ 237 µM)	2 (≈ 3.7 µM)	1 (≈ 1.85 µM)	8 (≈ 14.8 µM)	2	16 (≈ 29.6 µM)	< 0.008	> 50	< 0.008	0.125 (≈ 0.231 µM)	0.015 (≈ 0.0277 µM)	8 (≈ 14.8 µM)	0.05 (≈ 0.0925 µM)	0.03 (≈ 0.0555 µM)	0.25 (≈ 0.462 µM)	–
